Experiments:
[1] = test system: L1210; test: Fraction of the cell population of cultured lymphoid leukemia L1210 cells in mitosis after 24 hr; at the concentration of 0.3 uM; type: functional, Mus musculus
[2] = test system: P388; test: antitumor activity against lymphocyte leukemia P388 in mice as percentage of increase in life span for 1 day schedule; type: functional, Mus musculus
Outline: (§1)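 Mice bearing lymphocytic leukemia P388 were treated. The value is the percent increase in life span at the highest nontoxic dose tested.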

[3] = test system: L1210; test: inhibition of proliferation of cultured lymphoid leukemia L1210 cells during 48 hr.; type: functional; details: Mus musculus, L1210, 48 h, read-out: ID50
Outline: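 Cultured L1210 cells were exposed to agent for 48 h. The value is the concentration that holds proliferation to 50% of untreated control.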

[4] = test system: L1210; test: Fraction of the cell population of cultured lymphoid leukemia L1210 cells in mitosis after 12 hr; type: functional, Mus musculus
[5] = test system: P388; test: antitumor activity against lymphocyte leukemia P388 in mice as percentage of increase in life span for 30th day survivor, 1-5 days schedule.; type: functional, Mus musculus
[6] = test system: P388; test: antitumor activity against lymphocyte leukemia P388 in mice as percentage of increase in life span for 1-5 days schedule (values in the parenthesen indicates dose); type: functional, Mus musculus; outline: as §1
[7] = test system: L1210; test: Antitumor activity against lymphoid leukemia L1210 in mice for 1-9 days schedule; type: functional, Mus musculus
Outline: (§2)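 Mice bearing L1210 leukemia; the read-out is the percent increase in life span, reported at the highest nontoxic dose tested. Toxic doses are flagged separately.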

[8] = test system: L1210; test: Antitumor activity against lymphoid leukemia L1210 in mice for 1 day schedule; type: functional, Mus musculus; outline: as §2
[9] = test system: KB; test: Inhibition of colony formation of KB human epidermoid carcinoma cells.; type: functional; details: read-out: ED50 (the source's name)
[10] = test system: L1210; test: Fraction of the cell population of cultured lymphoid leukemia L1210 cells in mitosis after 12 hr; at the concentration of 0.3 uM; type: functional, Mus musculus
[11] = test system: L1210; test: Fraction of the cell population of cultured lymphoid leukemia L1210 cells in mitosis after 12 hr; at the concentration of 0.01 uM; type: functional, Mus musculus
[12] = test system: L1210; test: Fraction of the cell population of cultured lymphoid leukemia L1210 cells in mitosis after 12 hr; at the concentration of 0.03 uM; type: functional, Mus musculus
[13] = test system: L1210; test: Fraction of the cell population of cultured lymphoid leukemia L1210 cells in mitosis after 24 hr; type: functional, Mus musculus
[14] = test system: HEp-2 (Homo sapiens); test: Inhibition of colony formation of human epidermoid carcinoma no. 2 (HEp-2) cells.; details: read-out: ED50 (the source's name)
[15] = test system: L1210; test: Fraction of the cell population of cultured lymphoid leukemia L1210 cells in mitosis after 12 hr; at the concentration of 0.1 uM; type: functional, Mus musculus
[16] = test system: P388; test: antitumor activity against lymphocyte leukemia P388 in mice as percentage of increase in life span for 1-9 days schedule; type: functional, Mus musculus; outline: as §1
[17] = test system: P388; test: antitumor activity against lymphocyte leukemia P388 in mice as percentage of increase in life span for 1-9 days schedule. (values in the parenthesen indicates dose); type: functional, Mus musculus; outline: as §1
[18] = test system: L1210; test: Fraction of the cell population of cultured lymphoid leukemia L1210 cells in mitosis after 12 hr at the concentration of 0.03 uM; type: functional, Mus musculus
[19] = test system: L1210; test: Fraction of the cell population of cultured lymphoid leukemia L1210 cells in mitosis after 24 hr at the concentration of 0.3 uM; type: functional, Mus musculus

SMILES	EC50 [9] [nM]	ILS [2] [%]	IC50 [3] [nM]	ILS [8] [%]	also measured
CCOC(=O)Nc1cc2ncc(-c3ccccc3)nc2c(N)n1		0	> 300		Mitotic index [1]: 0.02
CCOC(=O)Nc1cc2c(c(N)n1)N=C(c1ccc3ccccc3c1)CN2			6		Mitotic index [4]: 0.6; ILS [5]: 66%; ILS (mg/kg) [6]: 53%
CCOC(=O)Nc1cc(N(C)CC(O)c2ccccc2)c(N)c(N)n1 (centres undefined)		0	> 300		
CCOC(=O)Nc1cc(N)c2c(n1)NCC(CN(C)c1ccc(C(=O)OC)cc1)=N2	24000			0	ILS [7]: 0%
CCOC(=O)Nc1cc2c(c(N)n1)N=C(c1ccc(-c3ccccc3)cc1)CN2		36	6.1		Mitotic index [10]: 0.42; Mitotic index [11]: 0.65
CCOC(=O)Nc1cc2ncc(-c3ccc(C(F)(F)F)cc3)nc2c(N)n1			> 300		
CCOC(=O)Nc1cc2c(c(N)n1)N=C(CN(C)c1ccccc1)CN2		114	8.4		Mitotic index [12]: 0.77; Mitotic index [13]: 0.8
CCOC(=O)Nc1cc2c(c(N)n1)N=C(CCc1ccccc1)CN2		29	13		Mitotic index [1]: 0.33
COC(=O)c1ccc(N(C)CC2=Nc3c(cc(N)nc3Cl)NC2)cc1	> 100000				
CCOC(=O)Nc1cc2ncc(CNc3ccc(C(=O)OCC)cc3)nc2c(N)n1					EC50 [14]: 42000 nM
CN(CC1=Nc2c(cc(N)nc2N)NC1)c1ccccc1			5.8		Mitotic index [15]: 0.44; Mitotic index [10]: 0.61; ILS [16]: 30%
CCOC(=O)Nc1cc2c(c(NC(=O)OCC)n1)N=C(CN(C)c1ccccc1)CN2				46	ILS [7]: 14%; EC50 [14]: 1200 nM
CCOC(=O)Nc1cc2ncc(CN(C)c3ccc(C(=O)OC)cc3)nc2c(N)n1					EC50 [14]: 19000 nM
CCOC(=O)Nc1cc2ncc(CN(C)c3ccccc3)nc2c(N)n1	670				
CCOC(=O)Nc1cc2c(c(N)n1)N=C(c1ccc(C(F)(F)F)cc1)CN2		0	150		Mitotic index [1]: 0.01; ILS (mg/kg) [17]: 17%
CCOC(=O)Nc1ccc(/N=C/c2ccccc2)cn1		0	> 300		
CCOC(=O)Nc1cc2c(c(N)n1)N=C(c1ccccc1)CN2C		12	160		Mitotic index [10]: 0.68
CCOC(=O)Nc1ccc(/N=C(/C=C(/O)OCC)c2ccccc2)c(N)n1			> 300		Mitotic index [1]: 0.03
CCOC(=O)Nc1cc2c(c(N)n1)N=C(c1ccccc1)C(C)N2 (centres undefined)		54	0.51		ILS (mg/kg) [6]: 75%
CCOC(=O)Nc1cc2c(c(N)n1)N=C(c1ccccc1)CN2		55	4.7		Mitotic index [18]: 0.65; Mitotic index [19]: 0.54; ILS (mg/kg) [17]: 51%

Second part, led by results:

EC50 [9] [nM]	SMILES	ILS [2] [%]	IC50 [3] [nM]	ILS [8] [%]	also measured
21000	COC(=O)c1ccc(N(C)CC2=Nc3c(N)nc(N)nc3NC2)cc1				
> 100000	CCOC(=O)Nc1cc2ncc(C(=O)N(C)c3ccccc3)nc2c(N)n1			0	
10000	CCOC(=O)c1ccc(NCC2=Nc3c(N)nc(N)nc3NC2)cc1			8	ILS [7]: 0%
240000	CCOC(=O)Nc1cc(N)c2nc(CN(C)c3ccc(C(=O)OC)cc3)cnc2n1			0	ILS [7]: 0%
> 100000	CN(Cc1cnc2cc(N)nc(N)c2n1)c1ccccc1			0	ILS [7]: 0%
17000	CCOC(=O)c1ccc(NCc2cnc3nc(N)nc(N)c3n2)cc1			0	ILS [7]: 0%
19000	COC(=O)c1ccc(N(C)Cc2cnc3nc(N)nc(N)c3n2)cc1			3	ILS [7]: 2%
8000	CCOC(=O)Nc1cc2c(c(O)n1)N=C(CN(C)c1ccc(C(=O)OC)cc1)CN2			2	
91000	CCOC(=O)Nc1cc2c(c(NC(=O)OCC)n1)N=C(C)CN2			0	
600	CCOC(=O)Nc1cc2c(c(N)n1)NC(CN(C)c1ccccc1)CN2 (centres undefined)			10	
29000	CN(CC1=Nc2c(cc(N)nc2S)NC1)c1ccc(C(=O)O)cc1				

— ChEMBL document CHEMBL1122315, “1,2-Dihydropyrido[3,4-b]pyrazines: structure-activity relationships” (1983)
